Test results as given in ChEMBL document CHEMBL3992510, “Urea Derivatives of 2-Aryl-benzothiazol-5-amines: A New Class of Potential Drugs for Human African Trypanosomiasis” (J Med Chem, 2017).
Calls of active or inactive are those of the source. The rule behind the calls is not given here.

Experiments:
[1] = tested on: Trypanosoma brucei brucei; test: Antitrypanosomal activity against Trypanosoma brucei brucei BF427 assessed as growth inhibition measured after 48 hrs by Alamar blue assay; assay type: functional; settings: BF427, 48 h
Method in brief: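 Bloodstream-form parasites in HMI-9 medium are exposed to serial compound dilutions in triplicate. Viability is read with Alamar Blue at 48 h. EC50 and EC90 come from nonlinear regression. Pentamidine isethionate is the control.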

HepG2 = test: Cytotoxicity against human HepG2 cells assessed as growth inhibition after 48 hrs by Alamar blue assay; assay type: cell-based; settings: Homo sapiens, HepG2, 48 h
Method in brief: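 CRL-8155 lymphoblasts or HepG2 hepatocellular carcinoma cells are exposed 48 h to serial compound dilutions in quadruplicate. Growth is read with Alamar Blue, and 50% and 90% inhibitory concentrations come from nonlinear regression. Quinacrine is the control.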

[2] = Selectivity index, ratio of EC50 for human HepG2 cells to EC50 for Trypanosoma brucei brucei BF427; assay type: toxicity; settings: read-out: Ratio EC50
[3] = Selectivity index, ratio of EC50 for human CRL8155 cells to EC50 for Trypanosoma brucei brucei BF427; assay type: toxicity; settings: read-out: Ratio EC50
[4] = Stability in mouse liver microsomes assessed as compound remaining at 1.5 uM in presence of NADPH measured after 60 mins by liquid chromatography/tandem mass spectrometric analysis; assay type: ADME, microsome; settings: read-out: Stability
Method in brief: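 Pooled liver microsomes (0.5 mg/mL) are preincubated 5 min at 37 °C in 0.16 M KH2PO4 with 1 mM NADPH, then test compound is added at 1.5 μM. Aliquots are quenched with 4 volumes of acetonitrile at 0, 5, 10, 15, 30 and 60 min and analyzed by LC-MS/MS. Percent remaining at 5 or 60 min is given when t1/2 is outside the 5–60 min range. Controls: testosterone, dextromethorphan.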

[5] = AUC (0 to infinity) in mouse at 50 mg/kg, po administered as single dose via gavage as 7% Tween 80/3% EtOH/5% DMSO formulation by liquid chromatography/tandem mass spectrometric analysis; assay type: ADME, organism-based; set-up: dose 50 mg/kg, route oral, time infinity; settings: in vivo
Method in brief: (§1)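 Single oral gavage dose of 50 mg/kg to groups of three mice, vehicle as in the line. Tail blood of 40 μL is taken into heparinized capillaries at time points out to as much as 32 h. It is spotted on dried-blood cards and quantified by LC-MS/MS. Values are means ± SEM of three mice.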

[6] = Drug level in mouse plasma at 5 mg/kg, ip administered as single dose measured at 1 hr post dose by liquid chromatography/tandem mass spectrometric analysis; assay type: ADME, organism-based
Method in brief: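 Single ip dose of 5 mg/kg in 5% DMSO/7% Tween 80/3% EtOH in 0.9% saline, three mice per compound (six for one compound). At 1 h, plasma is separated by centrifugation and brain homogenized in acetonitrile. Both are quantified by LC-MS/MS, with brain corrected for 3% v/w blood. Brain/plasma ratio is reported as mean ± SEM.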

[7] = Drug level in mouse brain at 50 mg/kg, po administered as single dose via gavage measured at 4 hrs post dose by liquid chromatography/tandem mass spectrometric analysis; assay type: ADME, organism-based; settings: read-out: Drug uptake
Method in brief: (§2)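 Single 50 mg/kg oral dose in DMSO (5%), Tween 80 (7%), EtOH (3%) in 0.9% saline; groups of three mice killed at 1, 4, 8 and 24 h. Plasma separated by brief centrifugation; brain homogenised in acetonitrile; both assayed by LC-MS/MS, brain values corrected for 3% v/w blood content. Mean ± SEM of 3 mice; plasma LLQ 0.010 μM.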

[8] = Drug level in mouse brain at 50 mg/kg, po administered as single dose via gavage measured at 8 hrs post dose by liquid chromatography/tandem mass spectrometric analysis; assay type: ADME, organism-based; settings: read-out: Drug uptake; method in brief: as §2
[9] = Drug level in mouse plasma at 50 mg/kg, po administered as single dose via gavage measured at 24 hrs post dose by liquid chromatography/tandem mass spectrometric analysis; assay type: ADME, organism-based; method in brief: as §2
[10] = Drug level in mouse brain at 50 mg/kg, po administered as single dose via gavage measured at 24 hrs post dose by liquid chromatography/tandem mass spectrometric analysis; assay type: ADME, organism-based; settings: read-out: Drug uptake; method in brief: as §2
[11] = AUC (0 to infinity) in mouse at 50 mg/kg, po administered as single dose via gavage as 60% phosal 53 MCT/30% PEG400/10% EtOH formulation by liquid chromatography/tandem mass spectrometric analysis; assay type: ADME, organism-based; set-up: dose 50 mg/kg, time infinity, route oral; settings: in vivo; method in brief: as §1
[12] = AUC (0 to infinity) in mouse at 50 mg/kg, po administered as single dose via gavage as 0.5% methylcellulose cP400/0.5% Tween 80 formulation by liquid chromatography/tandem mass spectrometric analysis; assay type: ADME, organism-based; set-up: dose 50 mg/kg, route oral, time infinity; settings: in vivo; method in brief: as §1
[13] = tested on: Trypanosoma brucei rhodesiense; test: Antiparasitic activity against Trypanosoma brucei rhodesiense STIB900 infected in Swiss-Webster mouse assessed as reduction in parasitemia at 50 mg/kg, po bid administered via gavage from day 2 to 5 post infection measured on day 60 by microscopic method; assay type: functional, organism-based
Method in brief: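 Female Swiss-Webster (ND4 outbred) mice, 6–8 weeks old, five per group, are infected on day 0 with 1 × 10^4 parasites. Dosing is 50 mg/kg by oral gavage every 12 h on days 2–5 (eight doses) in 200 μL of 5% DMSO/7% Tween 80/3% EtOH in 0.9% saline. Tail blood is examined microscopically for 60 days, and mice become parasitemic are euthanized. Three mice are sampled before dose 7 and at 1 and 6 h after for plasma levels.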

Plasma [14] = test: Drug level in Swiss-Webster mouse plasma infected with Trypanosoma brucei rhodesiense STIB900 at 50 mg/kg, po bid administered via gavage for 4 days starting from 2 days post infection measured on day 3 prior to dose 7; assay type: ADME, organism-based; settings: in vivo
Method in brief: (§3)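 Female Swiss-Webster mice (ND4 outbred, 6−8 weeks), groups of five, infected day 0 with 1 × 10^4 T. b. rhodesiense STIB900; 50 mg/kg oral gavage every 12 h days 2−5 (eight doses) in 200 μL DMSO 5%, Tween 80 7%, EtOH 3% in 0.9% saline. Tail blood from 3 mice before dose 7, then 1 and 6 h post-dose, spotted on cards, LC-MS/MS.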

[15] = Drug level in Swiss-Webster mouse plasma infected with Trypanosoma brucei rhodesiense STIB900 at 50 mg/kg, po bid administered via gavage for 4 days starting from 2 days post infection measured at 1 hr post last dose; assay type: ADME, organism-based; method in brief: as §3
[16] = Drug level in Swiss-Webster mouse plasma infected with Trypanosoma brucei rhodesiense STIB900 at 50 mg/kg, po bid administered via gavage for 4 days starting from 2 days post infection measured at 6 hrs post last dose; assay type: ADME, organism-based; method in brief: as §3
Plasma [17] = test: Drug level in Swiss-Webster mouse plasma infected with Trypanosoma brucei brucei TREU667 at 50 mg/kg, po bid administered via gavage for 10 days starting from 21 days post infection measured on day 7 prior to dose 15; assay type: ADME, organism-based; settings: in vivo
Method in brief: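 Groups of five mice given 1 × 10^4 T. b. brucei TREU667 on day 0; from day 21, 50 mg/kg oral gavage every 12 h for 10 d (20 doses) in 200 μL Phosal 53 MCT (60%), PEG400 (30%), EtOH (10%). Tail blood drawn from 3 mice before dose 15 and 1 and 6 h after it, spotted on cards, LC-MS/MS.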

[18] = Drug level in Swiss-Webster mouse plasma infected with Trypanosoma brucei brucei TREU667 at 50 mg/kg, po bid administered via gavage for 10 days starting from 21 days post infection measured at 6 hrs post last dose; assay type: ADME, organism-based

Question: For `O=C(Nc1ccc2sc(-c3ccc(F)c(F)c3)nc2c1)N1CC[C@H](F)C1`, which EC50 [1] is on record?
Answer: The EC50 was 34.8 nM.

Question: And the EC90 [1]?
Answer: Its EC90 is 54.8 nM.

Question: And the EC50 (HepG2)?
Answer: Its EC50 is over 50000 nM.

Question: What about the selectivity ratio [2] of the same molecule?
Answer: The selectivity ratio was over 1440.

Question: And the selectivity ratio [3]?
Answer: Its selectivity ratio is over 1440.

Question: And the remaining at 1 h, 1.5 µM [4]?
Answer: Its remaining at 1 h, 1.5 µM is 73%.

Question: What about the AUC(0-inf) [5] of the same molecule?
Answer: The AUC(0-inf) was 220 to 221 µM·h.

Question: And the concentration at 1 h [6]?
Answer: Its concentration at 1 h is 2.27 µM.

Question: And the concentration at 4 h [7]?
Answer: Its concentration at 4 h is 45.2 µM.

Question: And the concentration at 8 h [8]?
Answer: Its concentration at 8 h is 48.1 µM.

Question: And the concentration at 24 h [9]?
Answer: The concentration at 24 h was 0.01 µM.

Question: And the concentration at 24 h [10]?
Answer: The concentration at 24 h was 0.28 µM.

Question: What about the AUC(0-inf) [11] of the same molecule?
Answer: The AUC(0-inf) was 245 µM·h.

Question: And the AUC(0-inf) [12]?
Answer: The AUC(0-inf) was 106 µM·h.

Question: And the Activity [13]?
Answer: The Activity was “Active”.

Question: And the concentration (Plasma [14])?
Answer: Its concentration is 9.1 µM.

Question: What about the concentration at 1 h [15] of the same molecule?
Answer: The concentration at 1 h was 18.6 µM.

Question: And the concentration at 6 h [16]?
Answer: Its concentration at 6 h is 15 µM.

Question: What about the concentration (Plasma [17]) of the same molecule?
Answer: The concentration was 15.8 µM.

Question: And the concentration at 6 h [18]?
Answer: The concentration at 6 h was 26.7 µM.
